# High-throughput results: PubChem BioAssay, several laboratories
# Shown is part of a subset that was picked to be rich in hits.
# HCT116 PTEN-null – growth suppression of PTEN-null HCT116, primary screen, cell-based, CellTiter-Glo; HCT116 PTEN-null viability, 60 h; hits give low values; viability, % at 10 µM; 1.2% of 140,000 active;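 active = viability at or below a set limit, 4 SD under the median of all tested compounds, cut at about 3.7% in these data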;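 also: PTEN knockout HCT116 line with beta catenin targeted HCT116 as companion control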
# H69AR growth 86K – proliferation blockers of H69AR lung cancer cells, primary screen, cell-based, human, 86K library. H69AR lung tumor viability, ATP luminescence, 72 h; hits give low values. 6% of 85,000 active. viability, % at 10 µM;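 active = viability at or below 40%; inactive = viability above 40%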;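 also: multidrug resistant small cell line overexpressing MRP-1 efflux transporter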
# HUVEC prolif 384 – inhibitors of HUVEC proliferation, primary screen, cell-based, 384-well; CellTiter-Glo luminescence, 72 h; hits give low values; viability, % at 10 µM (by protocol); 1.1% of 86,000 active;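 active = viability at or below 30%; inactive = viability above 30%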
# Candida biofilm – clotrimazole potentiators killing Candida biofilms, primary screen, with clotrimazole, Alamar Blue; inhibition, % at 6 µM; 0.14% of 85,000 active; AID 834, 2007; C. albicans biofilm + clotrimazole;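 active = inhibition above 20%; inactive = inhibition below 20%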;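 also: preformed 24 hr biofilms exposed to compound for 48 hr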
# HCT116 bCat-KO – primary screen for growth suppressors in beta-catenin knockout HCT116 cells (colon tumor, human) | 1.5% of 140,000 active | viability, % at 10 µM | HCT116 beta-catenin knockout viability, CellTiter-Glo, 60 h; hits give low values | AID 818, 2007;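 active = viability at or under a set limit, the compound median less 4 SD, cut at about 6% in these data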
# Lung fibro prol – antiproliferative effect on LL 47 fibroblasts – human, LL 47 cells, CellTiter-Glo luminescence, primary screen. viability, % at 10 µM. LL 47 human lung fibroblast viability, ATP luminescence; hits give low values. AID 719, 2007. 1.1% of 85,000 active;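 active = viability at or below 50% in the single dose screen; inactive = viability above 50%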;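 also: compound exposure lasted 72 h before the ATP readout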
#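 test system = LL 47 human lung fibroblasts | amount = 1,150 fibroblasts seeded per well | medium = 15% FBS in IMEM | times = overnight cell rest, 72 h compound treatment at 37 °C | measured by = CellTiter-Glo luminescence measuring cellular ATP | read-out = viability percentage against median untreated-cell control | benchmarks = cell-only wells, no compound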
# Numbers stand for hits; 0 = inactive; - = no result shown.
SMILES,HCT116 PTEN-null,H69AR growth 86K,HUVEC prolif 384,Candida biofilm,HCT116 bCat-KO,Lung fibro prol
O=S(=O)(/N=C(/Nc1ccc(F)cc1F)c1ccccc1)c1ccccc1,0,-,-,-,0,-
Cn1c(Cn2c(C(F)(F)F)nc3ccccc32)nc2ccccc21,0,0,0,0,0,0
Cc1ccc2[nH]c3c(N4CCCCCC4)ncnc3c2c1,0,0,32,0,5.1,0
O=C(CCNS(=O)(=O)c1c(Cl)cccc1Cl)OCC(=O)c1ccccc1,0,-,-,-,0,-
CN(C)c1ccc(/C=C(\C#N)C(=O)Nc2nc3c(s2)CCN(Cc2ccccc2)C3)cc1,0,2.4,24,0,0,0
N#CC1=C(N)N2C(=C(C#N)C1c1cccc(Br)c1)Nc1ccccc12 (stereo not given),2.0,-,-,-,3.2,-
COc1ccccc1-n1cnnc1SCC(=O)Nc1nc(C)c(Cl)cc1Cl,0,0,0,0,0,0
Cc1cccc(C(=O)NC(=S)NNC(=O)c2ccccc2Cl)c1,0,-,-,-,0,-
Cc1ccc(C)c(S(=O)(=O)N2CCN(CC(=O)N3CCc4ccccc4C3)CC2)c1,0,0,0,0,0,0
O=C(CCCOc1ccc(Cl)cc1Cl)N/N=C/c1cccc([N+](=O)[O-])c1,0,-,-,-,0,-
OC1(c2cccc(C(F)(F)F)c2)CCN(c2ncnc3c2[nH]c2ccccc23)CC1,1.3,19,0,0,1.2,0
CCCCCCCCCCCCOC1OC(CO)C(O)C(O)C1NC(C)=O (stereo not given),0,-,-,-,0,-
CCOCCCNS(=O)(=O)c1ccc(Br)cc1,0,0,0,0,0,0
Cc1ccccc1C(=O)NNC(=O)CCC(=O)Nc1cccc(Cl)c1C,0,-,-,-,0,-
COc1ccc(OC)c(C2CC(c3c(-c4ccccc4)c4cc(Cl)ccc4[nH]c3=O)=NN2S(C)(=O)=O)c1 (stereo not given),0.5,-,-,-,0.6,-
Cc1c(C(=O)OC2CCCC2)[nH]c2c1C(=O)CC(c1ccco1)C2 (stereo not given),0,28,0,0,0,0
Cc1ccc2c(c1)c1ncnc(N3CCC4(CC3)OCCO4)c1n2C,0,29,0,0,0,0
Cc1cc(C(=O)CSc2nnc(-c3ccc(F)cc3)o2)c(C)n1CC1COc2ccccc2O1 (stereo not given),0,33,0,0,0,0
Cc1ccc(S(=O)(=O)N/N=C\c2ccc([N+](=O)[O-])o2)cc1,0,-,-,-,0,-
Cc1cc(C)c2c(c1)NC(c1cc3c(cc1Br)OCO3)C1CC=CC21 (stereo not given),0,-,-,-,0,-
CCN(Cc1ccccc1)c1ccc(/C=N/N=C(N)N)cc1,1.7,-,-,-,1.4,-
Cc1cc(C(=O)CSc2nnnn2-c2ccccc2)c(C)n1CCc1ccccc1,0,19,0,0,0,0
Cc1cc(C)c(S(=O)(=O)n2ccc3ccccc32)c(C)c1,0,7.8,0,0,0,0
O=C(CCNS(=O)(=O)c1cccs1)N1CCc2ccccc2C1,0,0,0,0,0,0
CCC(C)c1ccc(NC(=O)C/C(C)=N/NC(=O)c2cnccn2)cc1 (stereo not given),0,-,-,-,0,-
SMILES,HCT116 PTEN-null,H69AR growth 86K,HUVEC prolif 384,Candida biofilm,HCT116 bCat-KO,Lung fibro prol
COc1ccc(Cc2c[nH]c(=O)[nH]c2=O)cc1,0,0,0,0,0,0
COc1ccc(OCC(O)Cn2cnc(-c3ccc(Br)cc3)c2)cc1 (stereo not given),0,39,0,0,0,0
CC(=O)Nc1nc(C)c(-c2csc(Nc3ccc(O)cc3)n2)s1,0,7.2,0,0,0,47
Cn1c(-c2ccc3c(c2)OCO3)cnc1NC(=O)CCC(=O)NCCc1ccccc1,0,0,0,0,0,0
Cc1cccn2c(=O)c3cc(C(=O)N4CCN(c5ccccc5)CC4)n(C)c3nc12,-,0,0,0,-,0
COc1ccc(CC(=O)Nc2nc3ccc(F)cc3s2)cc1S(=O)(=O)N1CCOCC1,0,39.4,0,0,0,0
COc1ccccc1Nc1nc(N)nc(CN2CCOCC2)n1,0,0,0,0,0,0
CCn1c2ccccc2c2nc3cc(S(=O)(=O)N4CCOCC4)ccc3nc21,0,6.1,0,0,0,0
O=C(OCn1ncc(Cl)c(Cl)c1=O)c1ccc(C(F)(F)F)cc1,0,-,-,-,3.4,-
COC(=O)c1cc([N+](=O)[O-])c(-n2ccnc2)c([N+](=O)[O-])c1,0,-,-,-,0,-
COc1ccc(-c2ccc(C#N)c(SCC(=O)Nc3sc4c(c3C#N)CCC4)n2)cc1,0,0,0,0,0,0
CCOC(=O)c1cc(-c2ccccc2)sc1NC(=O)CC(C)C,0,-,-,-,0,-
CCOc1ccc(C2CC(c3ccc(F)cc3)n3ncnc3N2)cc1 (stereo not given),0,0,0,0,0,0
Cc1cc[n+](C2=C([O-])c3ccccc3C(=O)/C2=N\S(=O)(=O)c2cccs2)cc1C,1.8,-,-,-,1.6,-
CCCn1c2ccc(/C(C)=N\O)cc2c2cc(/C(C)=N/O)ccc21,0,27,0,0,0,0
CN(/N=C/C=C/c1ccccc1)C1=NS(=O)(=O)c2ccccc21,0,-,-,-,0,-
CC(=O)Nc1ccc(S(=O)(=O)N2CCCc3ccccc32)cc1,0,13,0,0,0,0
c1ccc(-c2nc(Sc3ncnc4c3cnn4-c3ccccc3)n[nH]2)cc1,0,27,0,0,0,0
COc1ccc(-c2cc(-c3ccc(F)cc3)nc(N3CCN(C)CC3)n2)cc1,3.4,0,0,0,3.3,-
O=C(CSc1nnc(-c2cccs2)n1-c1ccccc1)NCc1ccc2c(c1)OCO2,0,0,0,0,0,0
CCOc1cc(C)c(Cl)cc1S(=O)(=O)NCc1ccc2c(c1)OCO2,0,22,0,0,0,0
Nc1ccc(S(=O)(=O)N2CCCc3ccccc32)cc1,0,0,0,0,0,0
COc1ccc(-c2nc(NC(=O)C3CCN(c4nc5ccccc5o4)CC3)sc2C)cc1,0,32,0,0,0,0
CCOC(=O)c1ccc(NC(=O)CN2C(=O)CCC2=O)cc1,0,0,0,0,0,0
CC(C)c1ccc(-c2c(C#N)c(N)nc(SCC(=O)N3CCCCCC3)c2C#N)cc1,0,0,0,0,0,0
OC(Cn1cncn1)(c1ccccc1)c1ccccc1,0,0,0,0,0,0
CCOCCn1c(CN(Cc2ccccc2)Cc2ccccc2)nc2c1c(=O)n(C)c(=O)n2C,0,0,0,0,0,0
Cc1nnc(Sc2nc(Sc3nnc(C)s3)nc(N3CCN(C)CC3)n2)s1,-,0.6,0,0,-,6.1
O=C(Cc1ccccc1)Nc1ccc(N2CCN(Cc3ccccc3F)CC2)cc1,0,0,0,0,0,0
